S1P4 antag: S1P4 receptor antagonists, primary screen, cell-based. Sphingosine 1-phosphate receptor 4 (Homo sapiens), O95977. AID 1510, 2009. 220,000 compounds, 0.26% hits. inhibition, % at 4.98 µM. S1P4-expressing cells, antagonist mode, reporter read-out; in the data active = inhibition above about 29%;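 note: 0% = wells stimulated with agonist and 100% = vehicle wells without agonist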
S1P4 agonist: S1P4 receptor agonists, primary screen, cell-based; S1P4-expressing cell line, agonist reporter assay; activation, % at 4.98 µM; 220,000 compounds, 0.35% hits; in the data active = activation above about 11%;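 note: 0% = DMSO vehicle and 100% = reference agonist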
Calb biofilm kill: clotrimazole potentiators killing C. albicans biofilm, primary screen, 4-compound mixtures | C. albicans biofilm persisters + clotrimazole, fluorescence viability; primary screen in compound mixtures of four per well | inhibition, % at 7.6 µM | 120,000 compounds, 0.02% hits;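 active = inhibition above 30.3% in the primary screen of four-compound pools, then above 30% when the compound was retested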;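 note: compounds exposed to preformed 24 h biofilms for 48 h; 0% = untreated biofilm control and 100% = clotrimazole plus chlorhexidine kill blank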
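Probe or stimulus – Clotrimazole 50 µg/mL co-treatment · System – C. albicans biofilms · Schedule – 24 h biofilm formation, then 48 h compound exposure, 37 °C · Evaluation – percent inhibition of biofilm viability · Technique – 2-h Alamar Blue fluorescence, 535/590 nm excitation/emission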
Mdm2 ligase inh: MDM2-luciferase reporter signal enhancers, primary screen, MDM2 E3 ligase inhibitor project, cell-based, luminescence, 1536-well. E3 ubiquitin-protein ligase Mdm2 (Homo sapiens), Q00987. cell-based MDM2 ubiquitination luciferase reporter, 2 h; 0 = plate control, 100 = twice control, blank-subtracted. signal enhancement, % at 5 µM. 210,000 compounds, 0.11% hits;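 active = signal enhancement of 30% or more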;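 note: luminescence tracks abundance of the self-degrading MDM2-luciferase fusion protein; higher signal means inhibition of MDM2 E3 ligase activity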
Target sequence (Q00987 whole entry, looked up, the tested form may be a part): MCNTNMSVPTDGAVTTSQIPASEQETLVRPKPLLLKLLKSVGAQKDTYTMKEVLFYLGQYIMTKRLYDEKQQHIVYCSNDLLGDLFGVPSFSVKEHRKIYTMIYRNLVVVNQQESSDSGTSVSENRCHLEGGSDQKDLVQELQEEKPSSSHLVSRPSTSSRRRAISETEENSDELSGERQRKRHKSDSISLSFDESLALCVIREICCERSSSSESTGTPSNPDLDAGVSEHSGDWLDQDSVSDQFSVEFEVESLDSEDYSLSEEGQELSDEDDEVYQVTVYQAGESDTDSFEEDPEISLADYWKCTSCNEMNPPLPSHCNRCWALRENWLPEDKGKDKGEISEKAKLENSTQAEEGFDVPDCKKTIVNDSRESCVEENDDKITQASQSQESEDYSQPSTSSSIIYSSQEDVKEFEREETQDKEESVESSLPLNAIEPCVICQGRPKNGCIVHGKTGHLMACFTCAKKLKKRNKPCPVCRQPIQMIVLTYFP
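Test system: mammalian cells stably expressing self-ubiquitinating, self-degrading MDM2 E3–luciferase fusion; Amount: 2000 cells in each well; Medium: DMEM; Schedule: 4 h settle plus 2 h compound, 37 °C; Technique: SteadyLite luciferase luminescence after 15 min room-temperature reagent incubation; Benchmarks: plate control and blank wells.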
S1P3 antag-1: S1P3 receptor antagonists, primary screen, cell-based; CHO S1P3 NFAT-BLA reporter, FRET fluorescence, antagonist mode; inhibition, % at 4.98 µM; 170,000 compounds, 0.27% hits; AID 485, 2006;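 active = inhibition above the plate cutoff, the mean inhibition of test wells on that plate plus 3 SD, cut at about 28% in these data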;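 note: cells challenged with S1P at its EC80 of 0.8 µM; blue over green emission ratio from cleaved BLA substrate after 4 h stimulation; 0% = S1P-stimulated wells and 100% = unstimulated DMSO-only wells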
S1P3 antag-2: S1P3 receptor antagonists, retest, confirmation, cell-based. inhibition, % at 4.98 µM. CHO S1P3 NFAT-BLA reporter, FRET, antagonist mode. 240 compounds, 30% hits. shares compounds with S1P3 antag-1;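 active = inhibition above the hit threshold that was computed for the earlier primary screen, cut at about 30% in these data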;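 note: 0% = S1P-stimulated wells and 100% = unstimulated DMSO-only wells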
S1P4 agonist cf: S1P4 receptor agonists, retest, confirmation, cell-based, high throughput; shares compounds with S1P4 agonist; S1P4 agonist cell-based reporter assay; activation, % at 4.98 µM; 740 compounds, 7% hits; in the data active = activation above about 12%;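 note: 0% = vehicle and 100% = full reference agonist response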
S1P1 agonist: S1P1 receptor agonists, human, counter-screen for S1P4 agonist project, cell-based. shares compounds with S1P4 agonist. S1P1 agonist cell-based assay, activation. activation, % at 4.98 µM. 740 compounds, 4% hits. AID 1563, 2009; in the data active = activation above about 21%;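 note: 0% = vehicle wells and 100% = reference agonist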
S1P4 antag conf: S1P4 receptor antagonists, human, confirmation, cell-based. 520 compounds, 71% hits. inhibition, % at 4.98 µM. AID 1524, 2009. shares compounds with S1P4 antag. S1P4-expressing cell line, antagonist mode, reporter read-out; in the data active = inhibition above about 30%
S1P1 antag: S1P1 receptor antagonists, human, counter-screen for S1P4 antagonist project, cell-based; inhibition, % at 4.98 µM; shares compounds with S1P4 antag; 520 compounds, 37% hits; AID 1564, 2009; cell-based S1P1 antagonist counterscreen, inhibition; in the data active = inhibition above about 40%;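 note: receptor stimulated with S1P near its EC80; 0% = agonist stimulated wells and 100% = vehicle only wells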
* = called active by the depositor; / = not tested or not shown. Shown are actives, neighbours in structure and some others; about 0.9% of the full set was active somewhere.

SMILES | S1P4 antag | S1P4 agonist | Calb biofilm kill | Mdm2 ligase inh | S1P3 antag-1 | others
CCCCn1c(NC(=O)c2ccco2)c(C(=O)OCC)c2nc3ccccc3nc21 | 31* | -1 | / | 1 | -15 | S1P4 antag conf=16;S1P1 antag=5
Cn1cc(C(=O)NP(=O)(N2CCOCC2)N2CCOCC2)c2ccccc21 | -2 | -1 | 5 | -14 | -12
CC[C@@]1(O)C(=O)OCc2c1cc1n(c2=O)Cc2cc3ccccc3nc2-1 | 27 | 6 | 22 | -31 | 59* | S1P3 antag-2=70*
CN1CCN(c2ccc(C(N)=O)cc2N)CC1 | -4 | 2 | / | -3 | -12
NC(=S)c1cn(C2OC(CO)C(O)C2O)c2ncnc(N)c12 (centres undefined) | 100* | 0 | 36 | -39 | 86* | S1P3 antag-2=105*;S1P4 antag conf=112*;S1P1 antag=94*
CC[C@@]1(O)C(=O)OCc2c1cc1n(c2=O)Cc2cc3c(NC(=O)CN)cccc3nc2-1 | -5 | 0 | 5 | -5 | -2
CCCn1nc2ccccc2c1P(=O)(N1CCOCC1)N1CCOCC1 | -15 | 0 | / | -17 | 106*
C=C1C(=O)O[C@@H]2C[C@@H](C)[C@@H]3C=CC(=O)[C@@]3(C)[C@@H](O)[C@H]12 | / | / | 17 | 53* | /
Clc1ccccc1CN1CCN(c2cccc3[nH]ccc23)CC1 | -5 | 1 | 13 | -7 | 1
Cc1cc(C)n(-c2ccc(NN=C(C#N)C#N)cc2)n1 | 4 | 0 | 7 | -32 | 11
O=C1OCc2cc(N=Nc3c(O)[nH]c(=O)[nH]c3=O)ccc21 | -12 | 1 | 18 | -19 | 7
CC(=O)c1c(O)n(-c2cccc(Cl)c2)c(=O)[nH]c1=O (tested in a mixture with another compound) | 10 | 0 | 25 | -14 | -10
NC(=O)CN1CCCC1=O | -10 | 0 | 2 | / | -5
COc1cc(/C=C(/C)[N+](=O)[O-])ccc1OCc1ccccc1Cl | 54* | -1 | 23 | -2 | -23 | S1P4 antag conf=120*;S1P1 antag=148*
O=C(CCCN1CCC2(CC1)C(=O)NCN2c1ccccc1)c1ccc(F)cc1 | -7 | 2 | 11 | / | 68* | S1P3 antag-2=59*
c1ccc(NC2=NCCS2)cc1 | 6 | 0 | 30 | 0 | -1
CCOc1ccc(C2(C#N)CC[N+](C)(C)CC2)cc1 | -17 | 2 | / | -16 | /
CCn1nc(/C=C/c2ccccc2)nc2c(=O)n(C)c(=O)nc1-2 | 12 | 3 | 7 | -44 | 75* | S1P3 antag-2=109*
C/C(=N\N1CCCCCC1)c1c(O)n(C2CCCCC2)c(=O)[nH]c1=O | -3 | 0 | 15 | -4 | 0
N#CC(C#N)=NNc1ccc(-n2ccc(C(F)(F)F)n2)cc1 | 27 | 0 | 13 | -62 | 44* | S1P3 antag-2=45*
COc1cc2c(cc1OC)[C@@H]1C(=O)c3ccc4c(c3O[C@@H]1CO2)C[C@H](C(C)C)O4 | 5 | -2 | -12 | -31 | 38* | S1P3 antag-2=36*
CCC1(OC(=O)CN)C(=O)OCc2c1cc1n(c2=O)Cc2cc3ccccc3nc2-1 (centres undefined) | 92* | 3 | 24 | -41 | 15 | S1P4 antag conf=64*;S1P1 antag=24
CCOP(=O)(Cc1cc(C#N)oc1C)OCC | 1 | 0 | 18 | -6 | -18
CCC1(CC)C(=O)N(C)C(=O)NC1=NC | 0 | 0 | 21 | -9 | -7
CC(C)[C@H]1C(=O)O[C@H](C(C)C)C(=O)N(C)[C@@H](C(C)C)C(=O)O[C@H](C(C)C)C(=O)N(C)[C@@H](C(C)C)C(=O)O[C@H](C(C)C)C(=O)N1C | 10 | 0 | 21 | 3 | 70* | S1P3 antag-2=75*
SMILES | S1P4 antag | S1P4 agonist | Calb biofilm kill | Mdm2 ligase inh | S1P3 antag-1 | others
Cc1cc(Cl)ccc1OCC(=O)N1CCN(C)CC1 | 8 | -1 | / | -6 | -48
CC(=O)OC(C)(C)/C=C/C(=O)[C@](C)(O)[C@H]1[C@H](O)C[C@@]2(C)[C@@H]3CC=C4[C@H](C[C@H](O)C(=O)C4(C)C)[C@]3(C)C(=O)C[C@]12C | 67* | -1 | 14 | / | 74* | S1P3 antag-2=90*
CCOC(=O)c1sc(/N=C/c2c(O)n(-c3ccccc3)c(=O)[nH]c2=O)c(C#N)c1C | 12 | 13* | / | -9 | / | S1P4 agonist cf=-2;S1P1 agonist=-2
CCN1C(=O)C(=C/C=C/c2ccco2)C(=O)N(CC)C1=S | -3 | 0 | 9 | 47* | -17
Cc1cccc(-n2c(O)c(C=Nc3ccc(Br)cn3)c(=O)[nH]c2=O)c1 | -1 | 1 | 15 | 1 | -3
C/C1=C\[C@@H](C)C/C=C/[C@H]2[C@@H]3O[C@]3(C)[C@@H](C)[C@H]3[C@H](Cc4c[nH]c5ccccc45)NC(=O)[C@]32C(=O)/C=C/C(=O)[C@@H]1O | 33* | -1 | 19 | 33* | 22 | S1P4 antag conf=59*;S1P1 antag=25
COP(=O)(OC)C1(Nc2ccc(C)cc2)CCCCC1 | -6 | 2 | / | -9 | /
O=C(NCC(c1cccnc1)N1CCN(c2ccc(F)cc2)CC1)Oc1ccccc1 (centres undefined) | -23 | 0 | 8 | / | /
CN1CCN(C(=O)OC2c3nccnc3C(=O)N2c2ccc(Cl)cn2)CC1 (centres undefined) | -10 | 1 | 16 | / | 110*
c1cc(CCN2CCCC2)ccn1 | 1 | 0 | 16 | -13 | 9
CC(C)n1c(O)c(C2c3cc(Cl)ccc3Oc3[nH]c(=O)n(C(C)C)c(=O)c32)c(=O)[nH]c1=O (centres undefined) | 35* | 1 | 21 | 11 | 17
Cc1cccc(-n2c(O)c(C)c(=O)[nH]c2=S)c1 | -6 | 56* | 15 | -12 | -8 | S1P4 agonist cf=-2;S1P1 agonist=1

Screening data from PubChem.
